High-throughput results deposited in PubChem by Johns Hopkins Ion Channel Center.
Compounds with a hit are over-represented: about 3.5% of the library has one in this group of screens.
RGS4 act – RGS4 potentiation or activation. HEK293 M3R/inducible RGS4, carbachol calcium flux Fluo4; hits give low values. B-score at 10 µM. actives 0.92% (n = 310,000). AID 463111;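 active = B-score of the integrated calcium signal more than 4 SD below the library mean, with starting fluorescence not abnormally high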;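 note: negative B-score means reduced calcium response which marks RGS4 activation or potentiation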
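Material: Inducible-RGS4 HEK293 cells carrying M3 receptor; also added: carbachol at ECmax as muscarinic agonist stimulus; incubation: compound preincubation 20 min at room temperature before agonist; signal: Fluo4-AM (2 µM) calcium-flux fluorescence, kinetic read; measure: integrated calcium ratio converted to B score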
MrgX1 antag – human MrgX1 receptor antagonism, primary screen; actives 1.3% (n = 310,000); MRGX1-HEK293 calcium flux, Fluo-4, BAM8-22 antagonism; hits give low values; B-score at 10 µM; AID 588676; Q96LB2;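 active = calcium-response B-score plate-corrected more than 3 library SD below zero, starting fluorescence within 5 deviations, no agonist response on first addition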;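 note: peak minus trough fluorescence over baseline after final BAM8-22 challenge near maximal dose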
Target sequence (Q96LB2 whole entry, looked up): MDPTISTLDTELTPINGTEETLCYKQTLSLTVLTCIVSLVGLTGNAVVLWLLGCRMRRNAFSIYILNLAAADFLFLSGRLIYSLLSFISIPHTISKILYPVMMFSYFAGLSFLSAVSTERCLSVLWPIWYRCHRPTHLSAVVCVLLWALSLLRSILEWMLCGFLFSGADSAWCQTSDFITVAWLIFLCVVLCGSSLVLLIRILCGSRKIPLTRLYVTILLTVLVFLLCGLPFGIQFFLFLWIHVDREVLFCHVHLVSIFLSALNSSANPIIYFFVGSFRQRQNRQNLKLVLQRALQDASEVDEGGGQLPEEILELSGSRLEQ
RGS4 block – human RGS4 inhibition | B-score at 10 µM | AID 463165 | actives 0.45% (n = 310,000) | HEK293 M3R/RGS4 inducible, Fluo-4 calcium flux; hits give high values; triggered by carbachol at its EC20 | P49798;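 active = B-score, a plate-corrected calcium signal, over three deviations above library mean, with baseline fluorescence within five deviations of library mean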;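 note: RGS4 expression induced by doxycycline in cells with stable M3 receptor; B-score is computed from the integrated fluorescence ratio over baseline after carbachol; higher B-score means a larger calcium signal and so more RGS4 inhibition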
Target sequence (P49798 whole entry, looked up): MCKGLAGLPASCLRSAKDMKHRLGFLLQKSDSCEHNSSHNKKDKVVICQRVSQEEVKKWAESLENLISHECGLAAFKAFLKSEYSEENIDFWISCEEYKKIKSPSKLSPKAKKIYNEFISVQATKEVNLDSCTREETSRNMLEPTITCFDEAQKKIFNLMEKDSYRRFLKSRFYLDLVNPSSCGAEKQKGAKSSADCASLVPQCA
MrgX1 PAM – allosterically activates human MrgX1 receptor signaling | Q96LB2 | MrgX1-HEK293, Fluo-4 calcium flux, FDSS; hits give high values | B-score at 10 µM | actives 0.63% (n = 310,000);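 active = plate-corrected calcium response at least 3 library SD above typical, normal starting fluorescence, not activating the receptor alone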;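 note: compound read alongside a low EC10 to EC30 dose of BAM8-22 agonist; peak minus trough fluorescence over baseline measured at the second addition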
MrgX1 ag – activates human MrgX1 receptor signaling. actives 0.44% (n = 310,000). Q96LB2. B-score at 10 µM. MrgX1-HEK293 cells, Fluo-4 calcium fluorescence, agonist mode; hits give high values;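 active = calcium response B-score plate-corrected fluorescence ratio at least 3 library SD, with starting fluorescence B-score inside 5 SD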
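Test system: Stable human MrgX1 HEK293 cell line | Schedule: Overnight plating before 1 h dye loading | Read-out basis: Baseline-normalised fluorescence change ratio, B-scored | Detection: Kinetic calcium dye fluorescence, Fluo-4 NW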
RGS4 inh valid – RGS4 inhibitor validation; actives 65% (n = 1,700); shares compounds with RGS4 block; AID 492999; HEK293 M3R/RGS4, carbachol calcium Fluo-4 fluorescence; carbachol added at its EC20; 0 = buffer wells, 100 = carbachol control; calcium response, % at 10 µM;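 active = duplicate-averaged calcium response above the buffer-only control mean plus 5 SD of those controls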;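 note: integrated fluorescence ratio F max minus min over baseline F0; higher response in RGS4-induced cells means RGS4 inhibition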
RGS4 uninduced – checks RGS4 inhibitor effects in non-induced HEK293 M3R cells | activity (percent), % at 10 µM | carbachol calcium Fluo-4; submaximal (EC20) carbachol stimulus; buffer wells 0%, carbachol control wells 100% | shares compounds with RGS4 block | AID 493000 | actives 20% (n = 1,900); call rule not given here;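 note: RGS4 induction absent so cells express M3R without RGS4; higher means more calcium signal and flags a non-specific hit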
RGS4 inh ctr2 – second RGS4 inhibitor counter-screen in uninduced cells lacking carbachol. shares compounds with RGS4 block. HEK293 M3R/RGS4 non-induced, Fluo-4 calcium, no carbachol; normalised: buffer wells 0%, carbachol wells 100%. calcium response (agonist-mode artifact), % at 10 µM. actives 22% (n = 1,900). AID 493001;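 active = duplicate-averaged calcium rise in uninduced cells above buffer wells' mean plus 5 SD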
Of the large screens only hits and unclear results are named; the others gave an inactive call (follow-up assays come after a bar, where shown).

O=C1NC(=O)C(=Cc2ccc3c(c2)OCO3)C(=O)N1	none
O=C1NC(=O)C(=Cc2ccc(-c3ccc(Cl)cc3)o2)C(=O)N1	RGS4 block 14 | RGS4 inh valid 16.0% | RGS4 uninduced inactive | RGS4 inh ctr2 8.5%
O=C(c1ccccc1)c1cn(CC(=O)N2CCCc3ccccc32)c2ccccc12	none
CN1C(=O)/C(=C/c2ccc(Cl)s2)C(=O)NC1=S	RGS4 block 9.92 | RGS4 inh valid 5.5% | RGS4 uninduced inactive | RGS4 inh ctr2 inactive
C=CCN1C(=O)/C(=C/c2ccc3c(c2)CCCN3CCC)C(=O)NC1=S	none
O=C(N/N=C/c1c(O)n(Cc2ccc(F)cc2)c(=O)[nH]c1=O)c1ccccc1	none | RGS4 uninduced inactive | RGS4 inh ctr2 inactive
Cc1nn(Cc2ccccc2)c(C)c1C=C1C(=O)NC(=S)NC1=O	RGS4 block 13.8 | RGS4 inh valid 70.5% | RGS4 uninduced inactive | RGS4 inh ctr2 8.0%
Cc1nn(C)c(C)c1/C=C1/CC2C3CC=C4CC(O)CCC4(C)C3CCC2(C)C1=O (configuration not stated)	none
C=CCN1C(=O)/C(=C/c2ccc(Br)s2)C(=O)NC1=S	MrgX1 antag -5.62, RGS4 block 10.8 | RGS4 inh valid 5.0% | RGS4 uninduced inactive | RGS4 inh ctr2 inactive
Cc1cccc(N2C(=O)NC(=O)/C(=C\C=C\c3ccco3)C2=O)c1	RGS4 block 17.2, MrgX1 ag 56.8 | RGS4 inh valid 49.0% | RGS4 uninduced 63.5% | RGS4 inh ctr2 88.0%
C=CCn1c(O)c(/C=N/NC(=O)c2ccncc2)c(=O)[nH]c1=O	none
O=C1NC(=O)N(c2ccccc2)C(=O)/C1=C/C=C/c1ccco1	none
CC1CN(c2ccc([N+](=O)[O-])c3cccnc23)CC(C)N1 (configuration not stated)	RGS4 block 5.83 | RGS4 inh valid inactive | RGS4 uninduced inactive | RGS4 inh ctr2 inactive
CN1C(=O)/C(=C/C=C/c2ccco2)C(=O)NC1=S	none
Cc1cc(C)cc(N2C(=O)NC(=O)/C(=C/c3cccn3-c3ccc(Cl)cc3)C2=O)c1	none | RGS4 inh valid inactive | RGS4 uninduced inactive | RGS4 inh ctr2 inactive
O=C(Cc1ccccc1)OC(COCc1ccccc1)CN1CCOCC1 (configuration not stated)	none
O=C(N/N=C/c1c(O)n(Cc2ccccc2)c(=O)[nH]c1=O)c1ccncc1	none | RGS4 uninduced 34.5% | RGS4 inh ctr2 inactive
Cc1cccc(-n2c(O)c(C=NCCN3CCNCC3)c(=O)[nH]c2=S)c1	none
Cc1ccc(N2C(=O)NC(=O)/C(=C\C=C\c3ccco3)C2=O)cc1C	RGS4 block 22.4 | RGS4 inh valid 28.0% | RGS4 uninduced 31.5% | RGS4 inh ctr2 39.5%
Cc1ccc(N2C(=O)NC(=O)/C(=C\C=C\c3ccco3)C2=O)cc1	none | RGS4 uninduced inactive | RGS4 inh ctr2 11.5%
O=[N+]([O-])c1ccc(N2CCCC2)c2ncccc12	none
CC(C)C(=O)NC(Oc1ccccc1Cl)C(Cl)(Cl)Cl (configuration not stated)	none
COc1ccc(Cc2c(O)[nH]c(=S)[nH]c2=O)cc1	none
CN1C(=O)NC(=O)/C(=C\C=C\c2ccccc2[N+](=O)[O-])C1=O	RGS4 block 6.62 | RGS4 inh valid 16.0% | RGS4 uninduced inactive | RGS4 inh ctr2 10.5%
c1ccc2c(CCNC3=NCCC3)c[nH]c2c1	none
COc1ccc(C2CC(c3c(O)n(CCc4ccccc4)c(=O)[nH]c3=O)=NN2)cc1OC (configuration not stated)	RGS4 block 8.1 | RGS4 inh valid inactive | RGS4 uninduced inactive | RGS4 inh ctr2 inactive
